Active and inactive are the calls of the source. The rule behind the calls is not given here.

Data set [1] addresses T1, Indoleamine 2,3-dioxygenase 1 (Homo sapiens, UniProt P14902). The experiment in a line: Inhibition of human recombinant IDO1 using L-tryptophan as substrate.
Target sequence in this assay (P14902 whole entry): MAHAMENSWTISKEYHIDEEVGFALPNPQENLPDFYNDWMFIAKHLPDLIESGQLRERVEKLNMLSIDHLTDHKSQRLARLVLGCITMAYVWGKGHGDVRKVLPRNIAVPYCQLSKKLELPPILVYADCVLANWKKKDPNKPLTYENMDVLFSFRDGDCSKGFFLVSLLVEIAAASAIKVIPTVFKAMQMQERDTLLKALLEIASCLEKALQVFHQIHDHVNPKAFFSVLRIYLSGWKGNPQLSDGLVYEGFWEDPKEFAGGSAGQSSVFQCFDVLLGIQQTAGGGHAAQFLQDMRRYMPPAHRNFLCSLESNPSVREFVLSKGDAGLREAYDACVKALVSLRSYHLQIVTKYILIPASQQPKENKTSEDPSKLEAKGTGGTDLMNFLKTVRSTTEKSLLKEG
Data set [2] concerns the target T1, Indoleamine 2,3-dioxygenase 1. Kind of data set: Uncompetitive inhibition of human recombinant IDO1 using L-tryptophan as substrate. The gist of the method:
(§1)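 Reversibility and inhibition mode taken from kinetic graphical plots of recombinant human IDO-1 activity. The enzyme assay used a methylene blue/ascorbate regeneration system. Ki derived by plotting [S]/V against inhibitor concentration.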
Target sequence in this assay (P14902 whole entry): as above

The target is the same in data set [3]. Kind of data set: Inhibition of human IDO1 expressed in HEK293 cells assessed as kynurenine release after 5 hrs by spectrophotometry. The data set is classed as cell-based.
Data set [4] is described as follows: DPPH radical scavenging activity assessed as reducing ability at […] after 30 mins by spectrophotometry. The class given is physicochemical. Conditions: 0.5 h. The gist of the method:
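Tryptanthrins at 5, 10, 20, 40, 80 or 160 μM in DMSO (100 μL) mixed with 100 μL DPPH radical (100 μM in ethanol, acetate-buffered pH 5.5). Absorbance at 517 nm read after 30 min gentle shaking in the dark. Ascorbic acid as reference. Triplicates.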

Data set [5] in a line: DPPH radical scavenging activity assessed as reducing ability at 5 to 160 uM after 30 mins by spectrophotometry. The conditions noted are these: 0.5 h. A general note: The DPPH test is a chemical assay of radical scavenging.
The target of data set [6] is T1, Indoleamine 2,3-dioxygenase 1. The experiment in a line: Mixed competitive inhibition of human recombinant IDO1 using L-tryptophan as substrate. The gist of the method: as §1
Target sequence in this assay (P14902 whole entry): as above
For data set [7], the system named is Mus musculus. Kind of data set: Upregulation of IDO1 expression in cytoplasm of C57BL/6 mouse tumor allografted with mouse LLC cells at 200 mg/kg, po qd after 14 days by immunohistochemical analysis. Further details: dose 200 mg/kg. The class given is functional, organism-based. The gist of the method: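 LLC allografts in C57BL/6 mice, sc at 2 × 10^6 cells. Oral dosing once daily at 200 mg/kg or 0.5% CMC vehicle from 5 mm tumor diameter for 14 days. Tumors and TDLNs cut into 5 μm sections with heat antigen retrieval. Rabbit Foxp3 Ab (1/100) or mouse IDO-1 Ab (1/50) applied 1 h, then Alexa Fluor secondary 30 min. Nuclei counterstained; imaged at ×200.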

The target of data set [8] is T1, Indoleamine 2,3-dioxygenase 1. The experiment in a line: Binding affinity to human IDO1 by SPR assay. Put shortly: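 SPR at 25 °C on purified human IDO-1 immobilized on a CM5 sensor chip, compound injected at a series of concentrations. Running buffer PBS with 0.1% dodecylmaltoside, 0.05 mM EDTA and 5% DMSO, pH 7.4. KD taken as the equilibrium dissociation constant from instrument evaluation.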
Background: Surface plasmon resonance follows binding to a sensor surface in real time, without labels.
Target sequence in this assay (P14902 whole entry): as above

The test system of data set [9] is Mus musculus. Kind of data set: In vivo inhibition of IDO1 in C57BL/6 mouse allografted with mouse LLC cells assessed as kynurenine to tryptophan ratio in plasma at 200 mg/kg, po qd after 14 days by HPLC analysis relative to control. Also noted: dose 200 mg/kg. The class given is functional, organism-based. Put shortly: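 C57BL/6 mice, 8 weeks old, given 2 × 10^6 LLC cells sc in right forelimb and randomized to three groups. Oral dosing once daily from 5 mm tumor diameter with 0.5% CMC vehicle or 200 mg/kg. Plasma taken after 14 days. Trp and Kyn measured by HPLC and Kyn/Trp ratio calculated, n = 9−10. One-way ANOVA against vehicle.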

Data set [10] has as its system Mus musculus. Kind of data set: Reduction of Foxp3 expression in nucleus of C57BL/6 mouse tumor allografted with mouse LLC cells at 200 mg/kg, po qd after 14 days by immunohistochemical analysis.
In data set [11] the test system is Lewis lung carcinoma cell line. The experiment in a line: Antitumor activity against mouse LLC cells allografted in C57BL/6 mouse assessed as reduction in tumor volume at 200 mg/kg, po qd after 14 days. The class given is functional. Conditions: 336 h, read-out: TGI.
The target of data set [12] is T1, Indoleamine 2,3-dioxygenase 1. Kind of data set: Competitive inhibition of human recombinant IDO1 using L-tryptophan as substrate.
Target sequence in this assay (P14902 whole entry, looked up): as the sequence (P14902 whole entry) above

In general, IC50 refers to the concentration needed to halve the response being measured. Turning to `O=C1c2ccccc2-n2c1nc1ccc(F)cc1c2=O`, the IC50 in data set [1] is 864 µM.

What is called Ki is a measure of affinity in units of concentration, obtained from inhibition or displacement. For the molecule `O=C1c2ccccc2N[C@H]2[C@H](O)c3ccccc3N12`, in data set [2], the IC50 is 16 µM and the inhibition constant (Ki) is 8.58 µM. For the same molecule, the IC50 in data set [3] worked out at 0.779 µM.

As for `O=C1O[C@H]([C@@H](O)CO)C(O)=C1O` [ASCORBIC ACID], in [4], the outcome was Active.

`O=C1c2cc(F)ccc2-n2c1nc1ccc(F)cc1c2=O`: in data set [2], the IC50 was 2.72 µM and the Ki was found to be 5.48 µM. The IC50 in data set [3] is 0.466 µM.

As for `O=C1c2ccccc2N[C@H]2[C@H](O)c3cc(F)ccc3N12`, in data set [2], the IC50 is 6.21 µM and the Ki worked out at 4.54 µM. Further, the IC50 in data set [3] was determined as 0.0243 µM.

Consider `O=C1c2cc([N+](=O)[O-])ccc2-n2c1nc1ccccc1c2=O`, for which, in [5], the Activity entry was “Not Active”. Further, in data set [2], the concentration for half-maximal inhibition (IC50) was 0.103 µM and the Ki came out at 0.054 µM.

In the case of `O=C1c2ccccc2-n2c1nc1ccccc1c2=O` [TRYPTANTHRIN], the Activity entry in data set [5] is on record as “Not Active”. Besides, in data set [6], the IC50 worked out at 7.15 µM and the inhibition constant Ki came to 4.81 µM. In [3], the IC50 turned out to be 0.0537 µM.

As for `Cc1ccc2c(c1)C(=O)c1nc3ccccc3c(=O)n1-2`, in data set [6], the IC50 stood at 121 µM and the Ki was found to be 219 µM.

For the molecule `O=C1c2cc(F)ccc2N[C@H]2[C@H](O)c3ccccc3N12`, the IC50 in data set [1] came to 451 µM.

On to `O=C1c2cc(Br)ccc2-n2c1nc1ccccc1c2=O`, for which the Activity entry in data set [5] is “Not Active”. Further, in data set [2], the IC50 came to 0.574 µM and the Ki stood at 0.389 µM. Further, the IC50 in data set [3] is 0.0539 µM.

A word on the Kd: it is the constant that tells how readily two partners part at equilibrium. The low end stands for tighter binding, the high end for weaker binding. Regarding `O=C1c2cc(F)ccc2-n2c1nc1ccccc1c2=O`, the result in data set [7] and in [10] was Active. For the same molecule, binding in data set [8] was characterised by a dissociation constant (Kd) of 46.8 µM. Also, in data set [9], the inhibition result was “Active”. The Activity entry in data set [5] is listed as “Not Active”. Besides, the values for the IC50 in data set [2] and in [3] were 0.534 µM and 0.023 µM, respectively. Further, in [2], the inhibition constant (Ki) is 0.161 µM. In addition, the inhibition in vivo at 200 mg/kg in [11] came out at 62%.

`O=C1c2c(Cl)cccc2-n2c1nc1ccccc1c2=O`: the Activity entry in [5] is given as “Not Active”. In data set [2], the IC50 is 8.19 µM and the Ki amounted to 9.65 µM. In data set [3], the IC50 was 0.0271 µM.

Consider `O=C1c2cc(Cn3cc(-c4ccccc4)nn3)ccc2-n2c1nc1ccc(F)cc1c2=O`, for which the inhibition result in data set [12] and in data set [3] was “inactive” throughout.

Consider `O=C1c2ccc(Cl)cc2-n2c1nc1ccccc1c2=O`, for which, in data set [2], the IC50 turned out to be 74.4 µM and the Ki is 49.4 µM. Also, the half-inhibitory concentration (IC50) in [3] is 0.183 µM.

The values are drawn from ChEMBL document CHEMBL3085691, “Discovery of tryptanthrin derivatives as potent inhibitors of indoleamine 2,3-dioxygenase with therapeutic activity in Lewis lung cancer (LLC) tumor-bearing mice” (J Med Chem, 2013).
